Results gathered from unrelated publications.
Lines come from different studies, so protocols differ.
Target: Phosphatidylinositol 4-phosphate 3-kinase C2 domain-containing subunit beta (PIK3C2B, Homo sapiens, UniProt O00750)

Compound | effect on | method | tested at | remaining binding
Nc1ncc2c(n1)-c1c([nH]c3ccc(C#CC4CC4)cc13)CCCC2 | binding | competition with immobilised ligand | 1 µM | 89%
CN(C)c1nccc(-c2cnn3ncccc23)n1 | binding |  | 1 µM | 100%
O=C(N[C@H]1CCCCC/C=C\C2C[C@@]2(C(=O)O)NC(=O)[C@@H]2C[C@@H](Oc3ccncc3)CN2C1=O)OC1CCCC1 (stereo partly drawn) | binding | competition with immobilised ligand | 1 µM | 84%
COc1cnc(Nc2cccc(S(N)(=O)=O)c2)nc1N1CCN(c2ccccc2)CC1 | binding | competition with immobilised ligand | 1 µM | 100%
Nc1cnc(N2CCc3cc(S(=O)(=O)Nc4c(F)cc(Cl)cc4F)cc(N4CCCC4=O)c32)nc1 | cell-free assay | competition with immobilised ligand | 1 µM | 83%
N[C@H]1CCN(c2nccc(-c3cnn4ncccc34)n2)C1 | binding |  | 1 µM | 100%
CNC(=O)[C@@H]1CC[C@@H](n2c(-c3ccc4cnccc4c3)nc3ccc(C(=O)NCc4cccc(C(N)=O)c4)cc32)C1 | binding | competition with immobilised ligand | 1 µM | 100%
O=C(c1ccc(Nc2ncc(Cl)c(-c3ccc(Cl)s3)n2)cc1)N1CCC(N2CCCC2)CC1 | binding | competition with immobilised ligand | 1 µM | 98%
C=CC(=O)N1CCC(C(=O)NCC(=O)N2CCN(c3nc(-c4cnc(N)nc4C(F)F)nc(N4CCOCC4)n3)CC2)CC1 | binding | competition with immobilised ligand | 1 µM | 21%
CC(C)(C)c1ccc(-c2nc(CBr)nn2-c2cccc(O)c2)cc1 | cell-free assay | competition with immobilised ligand | 10 µM | 60%
C[C@@H]1CN(c2cc(-c3nn(C)c4ccc(OC5(C)CC5)cc34)ncn2)C[C@H](C)O1 | cell-free assay | competition with immobilised ligand | 1 µM | 70%
CN(C)c1nccc(-c2cnc3ncccn23)n1 | binding |  | 1 µM | 57%
O=C(NCC1CCOCC1)c1n[nH]cc1NC(=O)c1c(F)cccc1F | binding | competition with immobilised ligand | 1 µM | 100%
O=S(=O)(NC1CCC(c2cc(F)ccc2F)(S(=O)(=O)c2ccc(Cl)cc2)CC1)C(F)(F)F (stereo not drawn) | cell-free assay | competition with immobilised ligand | 1 µM | 100%
CN(CCCC(F)(F)F)c1nccc(-c2cnn3ncccc23)n1 | binding |  | 1 µM | 100%
O=C(c1ccc(Nc2nccc(-c3cc4ccccc4s3)n2)cc1)N1CCC(N2CCCC2)CC1 | binding | competition with immobilised ligand | 1 µM | 99%
CC1=C(C#N)C(c2ccc3c(c2)c(NC(=O)c2ccccc2C)nn3C)C(C#N)=C(C)N1 | cell-free assay | competition with immobilised ligand | 1 µM | 76%
O=C(NCCCN1CCOCC1)c1ccc(Nc2ncc(Cl)c(-c3ccc(Cl)s3)n2)cc1 | binding | competition with immobilised ligand | 1 µM | 100%
COc1ncc2cc3ccccc3nc2c1C#N | cell-free assay | competition with immobilised ligand | 5 µM | 100%
COCCOc1nc(-c2ccc(Cl)nc2)nc2c1CN(C(=O)c1ncn3ccccc13)CC2 | cell-free assay | competition with immobilised ligand | 0.1 µM | 100%
Cc1cnn2ncc(-c3ccnc(N(C)C)n3)c2c1 | binding |  | 1 µM | 100%
Cc1nccc(COC(=O)N2C[C@@H]3[C@@H](CNC(=O)c4ccc5[nH]nnc5c4)[C@@H]3C2)n1 | cell-free assay | competition with immobilised ligand | 1 µM | 97%
CN(C)c1ncc(F)c(-c2cnn3ncccc23)n1 | binding |  | 1 µM | 76%
c1cncc(-c2cccc(Nc3nccc(NC4CCCCC4)n3)c2)c1 | binding | competition with immobilised ligand | 10 µM | 81%
